Data as given in ChEMBL document CHEMBL1144557, “The novel C-5 aryl, alkenyl, and alkynyl substituted uracil derivatives of L-ascorbic acid: synthesis, cytostatic, and antiviral activity evaluations” (Bioorg Med Chem, 2007).
≈ marks a conversion by molar mass, not a printed value.

Assays:
[1] = Cytotoxicity against E6SM cells; format: cell-based; conditions: human
Procedure, shortened: (§1)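 Cells seeded at 5 × 10³ cells/well and exposed to medium containing a range of test compound concentrations. After 3 days at 37 °C, cell morphology examined microscopically. Reported as minimum cytotoxic concentration (MCC), the concentration causing a microscopically detectable alteration of normal cell morphology.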

MCF7 = assay: Antiproliferative activity against human MCF7 cells after 72 hrs by MTT assay; format: functional, cell-based; conditions: MCF7, 72 h
Procedure, shortened: (§2)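 Monolayers grown in DMEM with 10% FBS, 2 mM L-glutamine and penicillin/streptomycin at 37 °C, 5% CO2. Seeded at 1 × 10⁴–3 × 10⁴ cells/mL on day 0. Compounds from 0.04 M DMSO stocks added at five 10-fold dilutions (10⁻⁸–10⁻⁴ M final), with matched DMSO controls, for 72 h. MTT added for 4 h, formazan dissolved in DMSO, absorbance read at 570 nm. Percentage growth calculated against time-zero and untreated OD. IC50 is 50% inhibition of proliferation.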

Human alphaherpesvirus 1 [2] = assay: Antiviral activity against HSV1 KOS-induced cytopathogenicity in E6SM cells; format: functional; conditions: Human alphaherpesvirus 1, KOS
L1210 = assay: Antiproliferative activity against mouse L1210 cells; format: functional, cell-based
Procedure, shortened: (§3)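 Suspension cells seeded at 50 × 10³ cells/well with a range of test compound concentrations. Cell number counted with a Coulter counter after 2 days (L1210) or 3 days (Molt4/C8, CEM). IC50 is the concentration that cuts cell growth by 50% versus untreated controls, read from plots of cell number (% of control) against concentration.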

WI-38 = assay: Antiproliferative activity against human WI38 cells after 72 hrs by MTT assay; format: functional, cell-based; conditions: WI-38, 72 h; procedure, shortened: as §2
SW-620 = assay: Antiproliferative activity against human SW620 cells after 72 hrs by MTT assay; format: functional, cell-based; conditions: SW-620, 72 h; procedure, shortened: as §2
HeLa = assay: Antiproliferative activity against human HeLa cells after 72 hrs by MTT assay; format: functional, cell-based; procedure, shortened: as §2
Human alphaherpesvirus 2 [3] = assay: Antiviral activity against HSV2 G-induced cytopathogenicity in E6SM cells; format: functional; conditions: Human alphaherpesvirus 2, G
[4] = test system: Vesicular stomatitis virus; assay: Antiviral activity against in Vesicular stomatitis virus-induced cytopathogenicity in E6SM cells; format: functional
Punta Toro virus = assay: Antiviral activity against Punta Toro virus-induced cytopathogenicity in Vero cells; format: functional
[5] = test system: Vesicular stomatitis virus; assay: Antiviral activity against in Vesicular stomatitis virus- induced cytopathogenicity in HeLa cells; format: functional
Human alphaherpesvirus 1 [6] = assay: Antiviral activity against HSV1 TK- KOS ACV-induced cytopathogenicity in E6SM cells; format: functional; conditions: Human alphaherpesvirus 1, KOS
Sindbis virus = assay: Antiviral activity against Sindbis virus-induced cytopathogenicity in Vero cells; format: functional
MIA PaCa-2 = assay: Antiproliferative activity against human MiaPaCa2 cells after 72 hrs by MTT assay; format: functional, cell-based; procedure, shortened: as §2
CCRF-CEM = assay: Antiproliferative activity against human CEM cells; format: functional, cell-based; procedure, shortened: as §3
[7] = Antiproliferative activity against human Molt4/C8 cells; format: functional, cell-based; conditions: MOLT-4; procedure, shortened: as §3
Coxsackievirus B4 = assay: Antiviral activity against Coxsackie virus B4-induced cytopathogenicity in Vero cells; format: functional; conditions: Enterovirus B
HEp-2 = assay: Antiproliferative activity against human Hep2 cells after 72 hrs by MTT assay; format: functional, cell-based; conditions: HEp-2, 72 h; procedure, shortened: as §2
[8] = test system: Vesicular stomatitis virus; assay: Antiviral activity against in Vesicular stomatitis virus-induced cytopathogenicity in HEL cells; format: functional
[9] = Cytotoxicity against HEL cells; format: cell-based; conditions: human; procedure, shortened: as §1
Human alphaherpesvirus 1 [10] = assay: Antiviral activity against HSV1 KOS-induced cytopathogenicity in HEL cells; format: functional; conditions: Human alphaherpesvirus 1, KOS
Human alphaherpesvirus 1 [11] = assay: Antiviral activity against HSV1 TK- KOS ACV -induced cytopathogenicity in HEL cells; format: functional; conditions: Human alphaherpesvirus 1, KOS
Human alphaherpesvirus 2 [12] = assay: Antiviral activity against HSV2 G-induced cytopathogenicity in HEL cells; format: functional; conditions: Human alphaherpesvirus 2, G
[13] = Homo sapiens, MIA PaCa-2, 72 h, read-out: IC50

| SMILES | MCC ([1]; read-out: MCC) [µM] | IC50 (MCF7) [µM] | MIC (Human alphaherpesvirus 1 [2]) [µM] | IC50 (L1210) [µM] | IC50 (WI-38) [µM] | IC50 (SW-620) [µM] | IC50 (HeLa) [µM] | MIC (Human alphaherpesvirus 2 [3]) [µM] | MIC [4] [µM] | MIC (Punta Toro virus) [µM] | MIC [5] [µM] | MIC (Human alphaherpesvirus 1 [6]) [µM] | MIC (Sindbis virus) [µM] | IC50 (MIA PaCa-2; [13]) [µM] | IC50 (CCRF-CEM) [µM] | IC50 [7] [µM] | MIC (Coxsackievirus B4) [µM] | IC50 (HEp-2) [µM] | also measured |
| --- | --- | --- | --- | --- | --- | --- | --- | --- | --- | --- | --- | --- | --- | --- | --- | --- | --- | --- | --- |
| O=C1O/C(=C(\Br)Cn2c(Br)c(/C=C/Br)c(=O)[nH]c2=O)C(OCc2ccccc2)=C1OCc1ccccc1 | 578 | 15 | > 116 | 32 | 49 | ≥ 100 | 22 | > 116 | > 116 | > 116 | > 116 | > 116 | > 116 | 20 | 91 | 110 | > 116 | 22 |  |
| O=C1O/C(=C\Cn2cc(C#Cc3ccccc3)c(=O)[nH]c2=O)C(OCc2ccccc2)=C1OCc1ccccc1 | 200 | 55 | > 40 | 108 | > 100 | > 100 | > 100 | > 40 | > 40 | > 200 | > 200 | > 40 | 120 (≈ 63.9 µg/mL) | > 100 | 101 | 108 | > 200 | > 100 |  |
| CC(C)=CCc1cn(C/C=C2\OC(=O)C(OCc3ccccc3)=C2OCc2ccccc2)c(=O)[nH]c1=O |  | 4 |  | 8.2 | 2 | 4 | 2 |  |  | 4 (≈ 2 µg/mL) | > 4 |  | > 4 | 5 | 7.7 | 8.3 | > 4 | 2.6 | MIC [8]: > 4 µM; MCC [9]: 20 µM; MIC (Human alphaherpesvirus 1 [10]): 4 µM (≈ 2 µg/mL); MIC (Human alphaherpesvirus 1 [11]): > 4 µM; MIC (Human alphaherpesvirus 2 [12]): 4 µM (≈ 2 µg/mL) |
| C=C=Cc1cn(C/C=C2\OC(=O)C(OCc3ccccc3)=C2OCc2ccccc2)c(=O)[nH]c1=O | 40 | 77 | > 8 | > 250 | > 100 | > 100 | > 100 | > 8 | 8 (≈ 3.76 µg/mL) | > 200 | > 40 | > 8 | > 200 | > 100 | > 250 | > 250 | > 200 | > 100 |  |
| O=C1O/C(=C\Cn2cc(-c3cccs3)c(=O)[nH]c2=O)C(OCc2ccccc2)=C1OCc1ccccc1 | 780 | 17 | > 156 | 142 | 19 | 21 | 18 | > 156 | > 156 | > 156 | > 156 | > 6.4 | > 156 | 16.5 | 117 | 150 | > 156 | 18 |  |
| O=C1O/C(=C\Cn2cc(-c3ccccc3)c(=O)[nH]c2=O)C(OCc2ccccc2)=C1OCc1ccccc1 | 787 | 18 | > 157 | 142 | 28 | 21 | 25 | > 157 | 157 (≈ 79.8 µg/mL) | > 157 | > 157 | > 157 | > 157 | 18 | 122 | 159 | > 157 | 22 |  |
| O=C1O/C(=C\Cn2cc(/C=C/Br)c(=O)[nH]c2=O)C(OCc2ccccc2)=C1OCc1ccccc1 | 746 | 40 | > 150 | 196 | 38 | > 100 | 45 | > 150 | 150 (≈ 80.6 µg/mL) | > 150 | > 150 | > 150 | > 150 | > 100 | 233 | ≥ 200 | > 150 | 40 |  |
| Nc1nc2c(ncn2COCCO)c(=O)[nH]1 [ACYCLOVIR] |  |  | 0.48 (≈ 0.108 µg/mL) |  |  |  |  | 0.8 (≈ 0.18 µg/mL) | > 500 |  |  | 60 (≈ 13.5 µg/mL) |  |  |  |  |  |  | MCC ([1]; read-out: MIC): > 500 µM |
| O=C1O/C(=C\Cn2cc(-c3ccco3)c(=O)[nH]c2=O)C(OCc2ccccc2)=C1OCc1ccccc1 | 32 | 2 | > 6.4 | 6.8 | 1.8 | 2.4 | 2 | > 6.4 | > 6.4 | > 6.4 | > 6.4 | > 6.4 | > 6.4 | 1.6 | 7 | 6.6 | > 6.4 | 2.2 |  |
| O=C1O/C(=C\Cn2cc(-c3ccc(Cl)o3)c(=O)[nH]c2=O)C(OCc2ccccc2)=C1OCc1ccccc1 | 752 | ≥ 100 | > 150 | 165 | > 100 | > 100 | ≥ 100 | > 150 | 150 (≈ 79.9 µg/mL) | > 150 | > 150 | > 150 | > 150 | ≥ 100 | 162 | 158 | > 150 | > 100 |  |
| NC(=O)c1ncn([C@@H]2O[C@H](CO)[C@@H](O)[C@H]2O)n1 [RIBAVIRIN] |  |  | 500 (≈ 122 µg/mL) |  |  |  |  | 300 (≈ 73.3 µg/mL) | > 500 | 300 (≈ 73.3 µg/mL) | 100 (≈ 24.4 µg/mL) | 500 (≈ 122 µg/mL) | 100 (≈ 24.4 µg/mL) |  |  |  | > 500 |  | MCC ([1]; read-out: MIC): > 500 µM |
| C=CCc1cn(C/C=C2\OC(=O)C(OCc3ccccc3)=C2OCc2ccccc2)c(=O)[nH]c1=O | 40 | 4.7 | > 8 | 20 | 10.4 | 2.7 | 2.9 | > 8 | > 8 | > 40 | 24 (≈ 11.3 µg/mL) | > 8 | 24 (≈ 11.3 µg/mL) | 5 | 20 | 20 | 24 (≈ 11.3 µg/mL) | 4.7 |  |
| Nc1ncnc2c1ncn2C[C@H](O)CO [(S)-DHPA] |  |  |  |  |  |  |  |  |  | 300 (≈ 62.8 µg/mL) | > 500 |  | > 500 |  |  |  | > 500 |  |  |
| CC#Cc1cn(C/C=C2\OC(=O)C(OCc3ccccc3)=C2OCc2ccccc2)c(=O)[nH]c1=O | 2 | 0.2 | > 0.4 | 0.47 | 0.2 | 0.3 | 0.2 | > 0.4 | > 0.4 | > 1.6 | 1.6 (≈ 0.753 µg/mL) | > 0.4 | 1.6 (≈ 0.753 µg/mL) |  | 0.77 | 0.78 | 1.6 (≈ 0.753 µg/mL) | 0.7 | IC50 (MIA PaCa-2; mia paca-2): 0.5 µM |
| O=C1O/C(=C\Cn2cc(-c3ccc(Br)o3)c(=O)[nH]c2=O)C(OCc2ccccc2)=C1OCc1ccccc1 | 347 | 29 | > 70 | 115 | 16 | 49 | 24 | > 70 | 70 (≈ 40.4 µg/mL) | > 70 | 70 (≈ 40.4 µg/mL) | > 70 | > 70 | 27 | 134 | 125 | > 70 | 28 |  |
| O=c1[nH]c(=O)n([C@H]2C[C@H](O)[C@@H](CO)O2)cc1/C=C/Br [BRIVUDINE] |  |  | 0.48 (≈ 0.16 µg/mL) |  |  |  |  | 300 (≈ 99.9 µg/mL) | > 500 | > 500 | > 500 | 300 (≈ 99.9 µg/mL) | > 500 |  |  |  | > 500 |  | MCC ([1]; read-out: MIC): > 500 µM |
| Nc1nc2c(ncn2COC(CO)CO)c(=O)[nH]1 [GANCICLOVIR] |  |  | 0.096 (≈ 0.0245 µg/mL) |  |  |  |  | 0.096 (≈ 0.0245 µg/mL) | > 100 |  |  | 0.8 (≈ 0.204 µg/mL) |  |  |  |  |  |  | MCC ([1]; read-out: MIC): > 100 µM |
| C=Cc1cn(C/C=C2\OC(=O)C(O)=C2O)c(=O)[nH]c1=O | 720 | 36 | > 144 | 309 | 36 | > 100 | 40 | > 144 | > 144 | > 29 | > 120 | > 144 | > 29 | ≥ 100 | 284 | 309 | > 29 | 46 |  |
